Shown are actives, neighbours in structure and some others; about 1.4% of the full set was active somewhere.
HTR5A inv ag: counter-screen for OPRM1-OPRD1 inverse agonists: human HTR5A inverse agonism; AID 504634; HTR5A cell line, luminescence; P47898; inhibition, % at 9.3 µM; 0.083% of 340,000 active; in the data active means inhibition mostly above about 23%, no sharp cut-off; inactive means mostly below about 18%
DAGLB inhibitor: diacylglycerol lipase beta (human) inhibition; Q8NCG7; HEK293T DAGLB membrane lysate, EnzChek fluorogenic substrate; inhibition, % at 5.17 µM; 0.059% of 340,000 active; AID 504411; in the data active means inhibition above about 34%
OPRM1-OPRD1 ag: agonists of human mu-delta opioid receptor heterodimerization | 0.3% of 340,000 active | activation, % at 9.3 µM | cells, OPRM1-OPRD1 heterodimerization, luminescence | P35372+P41143
Target sequence (P35372 whole entry, looked up): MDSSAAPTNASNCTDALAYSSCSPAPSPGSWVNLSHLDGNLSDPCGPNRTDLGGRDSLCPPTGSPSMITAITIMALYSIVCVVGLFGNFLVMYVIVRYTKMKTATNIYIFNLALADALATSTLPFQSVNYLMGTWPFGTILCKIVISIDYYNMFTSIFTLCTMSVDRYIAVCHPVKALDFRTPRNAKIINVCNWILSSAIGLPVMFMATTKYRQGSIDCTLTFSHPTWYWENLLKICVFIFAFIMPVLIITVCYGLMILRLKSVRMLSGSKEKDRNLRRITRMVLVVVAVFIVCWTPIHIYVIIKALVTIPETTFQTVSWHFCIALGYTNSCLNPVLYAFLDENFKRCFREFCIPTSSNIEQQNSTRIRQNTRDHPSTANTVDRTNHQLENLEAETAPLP
Target sequence (P41143 whole entry, looked up): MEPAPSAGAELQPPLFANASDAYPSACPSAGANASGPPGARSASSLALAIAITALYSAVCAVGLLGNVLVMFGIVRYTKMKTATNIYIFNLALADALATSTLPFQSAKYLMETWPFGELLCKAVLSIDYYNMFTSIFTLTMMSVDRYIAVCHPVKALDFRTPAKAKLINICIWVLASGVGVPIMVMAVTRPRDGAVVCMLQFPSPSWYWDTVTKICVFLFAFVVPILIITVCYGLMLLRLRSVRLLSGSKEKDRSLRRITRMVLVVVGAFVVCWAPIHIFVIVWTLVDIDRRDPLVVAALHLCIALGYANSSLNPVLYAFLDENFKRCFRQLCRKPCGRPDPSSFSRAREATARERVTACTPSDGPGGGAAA
OPRM1-OPRD1 inv: mu-delta opioid heterodimer inverse agonism. 0.21% of 340,000 active. AID 504357. cell-based MOR-DOR heterodimer luminescence. inhibition, % at 9.3 µM; in the data active means inhibition above about 22%, passing the limit was not always enough
HTR5A ag ctr: counter-screen for OPRM1-OPRD1 agonists: human HTR5A agonism. HTR5A agonist assay, luminescence, cell-based. AID 504692. P47898. 0.61% of 340,000 active. activation, % at 9.3 µM; in the data active means activation mostly above about 9.5%, no sharp cut-off; inactive means mostly below about 7.6%
Arr AP2 block: human beta-arrestin and AP2 interaction inhibition; 0.31% of 340,000 active; inhibition, % at 10 µM; FITC-arrestin peptide / GST-AP2 beads, flow cytometry; AP2 beta2 appendage carries R879A mutation; AID 504490;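 active means inhibition above a set limit, near 3 SD of compounds lacking own fluorescence, cut at about 54% in these data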
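test system = AP2 appendage R879A on GSH beads | buffer or medium = PBS plus Tween 20 (0.05%) and BSA (0.1%) | incubation = 12 min plus 1 h, RT | detection = bead flow cytometry, FITC channel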
MOR-DOR ag conf: OPRM1-OPRD1 heterodimer agonism, confirmation; shares compounds with OPRM1-OPRD1 ag; cells, MOR-DOR heterodimerization, luminescence complementation; activation, % at 9.3 µM; 45% of 830 active
HTR5A ag counter: HTR5A agonism, opioid heterodimer counter-screen; shares compounds with OPRM1-OPRD1 ag; HTR5A agonist counterscreen, cell luminescence; activation, % at 9.3 µM; 8% of 830 active; in the data active means activation above about 17%
Large screens that a line does not name were inactive (follow-up assays come after a bar, where shown); ! = not active in a repeat. Unless noted, no stated cut-off is given here; in the data, active means activation above about 18%; inactive means the rest.

CC(C)(C)OC(=O)NCCCCCNC(=O)c1ncn2c1c(=O)[nH]c1ccccc12	none (no result: HTR5A inv ag, OPRM1-OPRD1 ag, OPRM1-OPRD1 inv, HTR5A ag ctr, Arr AP2 block)
Nn1c(SCC(=O)NC2CCCC2)nnc1C(F)(F)F	none (no result: HTR5A inv ag, OPRM1-OPRD1 ag, OPRM1-OPRD1 inv, HTR5A ag ctr, Arr AP2 block)
Cc1cccc(CC(Cc2nc3ccccc3[nH]2)c2nc3ccccc3[nH]2)c1 (stereo unspecified)	OPRM1-OPRD1 ag 18 | MOR-DOR ag conf inactive | HTR5A ag counter inactive
Cc1cccc(N2CCN(C(=O)COc3noc4nc(C)cc(C)c34)CC2C)c1 (stereo unspecified)	none (no result: HTR5A inv ag, OPRM1-OPRD1 ag, OPRM1-OPRD1 inv, HTR5A ag ctr, Arr AP2 block)
CCOC(=O)C1=CN(Cc2ccco2)S(=O)(=O)NC1c1ccc(C(F)(F)F)cc1 (stereo unspecified)	none
CCOC(=O)c1ccc(Nc2ncnc3c2cnn3C)cc1	none
CC(=O)Nc1cccc(NS(=O)(=O)c2ccc3c(c2)CCC(=O)N3)c1	none (no result: HTR5A inv ag, OPRM1-OPRD1 ag, OPRM1-OPRD1 inv, HTR5A ag ctr, Arr AP2 block)
Cc1ccc(-c2noc(CCCC(=O)N3CCOCC3)n2)cc1	none
Cc1ccc(NC(=O)CSc2nc(O)cc(=O)n2-c2ccc(C)cc2)cc1	none
O=C1NCN(c2ccccc2)C12CCN(CCCC(c1ccc(F)cc1)c1ccc(F)cc1)CC2	OPRM1-OPRD1 ag 31 | MOR-DOR ag conf inactive | HTR5A ag counter inactive
COc1cc(/C=C(/NC(=O)c2ccccc2)C(=O)Nc2ccccc2)c([N+](=O)[O-])cc1OC	none
CCCC(=O)Nc1cc(C)c2c(=O)oc3ccccc3c2n1	none
C/C(=N/Nc1ccnc2cc(Cl)ccc12)c1ccc(N)cc1	OPRM1-OPRD1 ag 21 | MOR-DOR ag conf 41 | HTR5A ag counter inactive
CCOC(=O)C1(CCc2ccccc2)CCN(Cc2ccc(OC)cc2)CC1	OPRM1-OPRD1 ag 129 | MOR-DOR ag conf inactive | HTR5A ag counter inactive
O=C(Nc1ccc2c(c1)C(=O)N(c1ccccc1)C2=O)c1cccs1	OPRM1-OPRD1 ag 18 | MOR-DOR ag conf inactive | HTR5A ag counter inactive
COc1cc2cc3c(N)c(C(=O)Nc4sc(C)c(C)c4C#N)sc3nc2cc1OC	OPRM1-OPRD1 ag 117 | MOR-DOR ag conf 22 | HTR5A ag counter inactive
Cc1ccc2c(Cl)c(Cc3ccccc3)c(=S)[nH]c2n1	OPRM1-OPRD1 ag 21 | MOR-DOR ag conf 35 | HTR5A ag counter inactive
CN1CCN(Cc2nc3ccccc3c(=O)n2Cc2nc(-c3ccc4ccccc4c3)cs2)CC1	OPRM1-OPRD1 ag 20!, HTR5A ag ctr 9.0 | MOR-DOR ag conf 49 | HTR5A ag counter inactive
CC1C(=O)N(Cc2cn(CC3CCCCC3)nn2)CCS(=O)(=O)N1Cc1ccc(-c2ccc(Cl)cc2)cc1 (stereo unspecified)	none (no result: HTR5A inv ag, OPRM1-OPRD1 ag, OPRM1-OPRD1 inv, HTR5A ag ctr, Arr AP2 block)
C[C@H]1CN([C@@H](C)CO)C(=O)CCCn2nncc2CO[C@H]1CN(C)S(=O)(=O)c1ccc(Oc2ccccc2)nc1	none (no result: HTR5A inv ag, OPRM1-OPRD1 ag, OPRM1-OPRD1 inv, HTR5A ag ctr, Arr AP2 block)
COc1ccc(S(=O)(=O)N(C)C[C@@H]2OCCCC[C@@H](C)Oc3ccc(NS(=O)(=O)c4cccs4)cc3C(=O)N([C@H](C)CO)C[C@@H]2C)cc1	none (no result: HTR5A inv ag, OPRM1-OPRD1 ag, OPRM1-OPRD1 inv, HTR5A ag ctr, Arr AP2 block)
O=C1c2ccccc2C(O)(c2ccccc2)N1c1ccc([N+](=O)[O-])cc1Cl (stereo unspecified)	none
Cc1oc2c(C)c(O)ccc2c(=O)c1-c1cnn(-c2ccccc2)c1	OPRM1-OPRD1 ag 18 | MOR-DOR ag conf inactive | HTR5A ag counter inactive
C[C@@H]1C(c2cccc(Cl)c2)=NN(c2ccc(Br)cc2)[C@H]1C(=O)N1CCOC1=O	none
CNC[C@H]1OCc2ccccc2-c2ccccc2C(=O)N([C@@H](C)CO)C[C@H]1C	none (no result: HTR5A inv ag, OPRM1-OPRD1 ag, OPRM1-OPRD1 inv, HTR5A ag ctr, Arr AP2 block)
CN(C(=O)c1cccc(NC(=O)Cc2ccc(NC(=O)C3CCCN(S(=O)(=O)c4cccc([N+](=O)[O-])c4)C3)cc2)c1)C1CCCCC1 (stereo unspecified)	none
Cc1cc(-c2nn(-c3ccccc3F)cc2CN2CCC(C(N)=O)CC2)c(C)s1	none
COCC1CCN(Cc2cn(-c3ccccc3F)nc2-c2cc(C)sc2C)CC1	OPRM1-OPRD1 ag 42 | MOR-DOR ag conf 55 | HTR5A ag counter inactive
COc1ccc2c(Cl)c(-c3nnc4n3CCCCC4)sc2c1	OPRM1-OPRD1 ag 81 | MOR-DOR ag conf inactive | HTR5A ag counter inactive
Cc1ccc2nc(-c3ccccc3)cc(C(=O)NCC(c3ccco3)N(C)C)c2c1 (stereo unspecified)	OPRM1-OPRD1 ag 36 | MOR-DOR ag conf inactive | HTR5A ag counter inactive
Cc1nc2c(O)c3c(c(O)c2nc1C)C1C=CC3CC1	OPRM1-OPRD1 ag 22 | MOR-DOR ag conf inactive | HTR5A ag counter inactive
